Our source for the outcome values is PubChem BioAssay.

Activity calls are given as the source filed them.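 Rule for the calls: active = primary screen active whose calcium signal fell more than 3 SD beyond the full-serotonin control mean in both duplicate plates; inactive = the rest.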

A short description of the assay: serotonin-gated TRPC4 signal block – cell-based, second counter screen, HEK293 TRPC4/5HT1a, Fluo-4, counter-screen for TRPC4 inhibitor project, confirmation (AID 434978).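 Note: serotonin given first at submaximal then at maximal dose after compound preincubation.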 To be noted: Fluo-4 calcium flux, at 10 µM, serotonin added to trigger calcium flux. In outline:
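Times: 110 s each for compound, submaximal and ECmax serotonin; Assay system: TRPC4/5HT1a HEK293 cells; Also added: serotonin, a submaximal addition followed by a maximal (ECmax) addition; Replicates: each compound tested on duplicate plates; Measured by: Fluo-4 calcium fluorescence.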
Turning to `CN(CCCNC(=O)CCCOc1cc(=O)n(C)c2ccccc12)Cc1ccccc1`, the outcome was inactive.
With `CCOc1ccccc1C(=O)NCCc1cnc[nH]1` the entry was “inactive”; with `Cc1ccccc1-n1c(=O)c2c(n3cnnc13)-c1ccccc1CC21CCCCC1`, “inactive”.
As for `CN(C)S(=O)(=O)N1CCC(CCCC2CCN(S(=O)(=O)N(C)C)CC2)CC1`, the entry is “inactive”; as for `O=C(Nc1ccnn1C1CCN(Cc2cc3ccccc3[nH]2)CC1)C1CCOC1` (stereo unspecified), “inactive”; as for `C=CCOc1ccc(CN(C)Cc2nc3cc(C(F)(F)F)ccc3c(=O)[nH]2)cc1`, “inactive”.
Take `Cc1ccc(C(=O)C[n+]2cccc3cc(C)ccc32)cc1`: the outcome was inactive.
Turning to `CN(C)CCCN(C(=O)CCc1ccccc1)c1nc2ccc(F)cc2s1`, the outcome was inactive.
Turning to `CC(=O)n1cc([C@@H]2C=C(C(=O)NCc3ccccc3)O[C@H](OCc3ccc(CO)cc3)C2)c2ccccc21`, the outcome was inactive.
With `O=C(O)CCCN1C(=O)/C(=C\c2ccc(-c3nc4ccccc4s3)o2)SC1=S`, the outcome was inactive.
On to `CCOCCCn1c(=S)[nH]c2cc(C(=O)NCCCN(CC)CC)ccc2c1=O`, for which the outcome was inactive.
`O=C(NCc1ccccc1)c1ccc(S(=O)(=O)Nc2cccc(C(F)(F)F)c2)cc1`: the result was inactive.
Regarding `CCOC(=O)C1CCCN(C(=O)CCCn2nnnc2CN2CCOCC2)C1` (stereo unspecified), the result was inactive.
With `COc1cc(OC)c2c(-c3ccccc3)cc(=O)oc2c1C(CCN1CCCCC1)c1ccc(N(C)C)cc1` (stereo unspecified), the result was inactive.
As for `CCCCCCCCCC[n+]1cccc2c3ccccc3ccc21`, the entry is “inactive”.
As for `CC(C)NS(=O)(=O)c1ccc(NC(=O)C(C)Oc2ccc(C(=O)c3ccccc3)cc2)cc1` (stereo unspecified), the entry is “inactive”.
